Structures can show the parent of a compound that is named as a salt.
Tests used:
[1] = test system: bovine brain tubulin; experiment: Inhibition of tubulin assembly; format: biochemical; settings: for IC50: read-out: Inhibition of tubulin assembly IC50 ± SD, 10 µM bovine brain tubulin, 0.4 mM GTP, 30 °C, 20 min
Outline: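 10 µM bovine brain tubulin in glutamate buffer was preincubated with varying test compound concentrations at 30 °C, then chilled to 0 °C. 0.4 mM GTP was added and the mixture rewarmed to 30 °C in a recording spectrophotometer. Assembly was followed as turbidity at 350 nm. IC50 is the concentration cutting assembly extent by 50% after 20 min.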

[2] = test system: HeLa, HT29, SEM, and Jurkat tumor cells; experiment: Cytotoxicity on tumor cell panel; format: cell-based, human
Outline: (§1)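 Cells from ATCC. Jurkat and SEM were grown in RPMI-1640, and HeLa and HT-29 in DMEM, each with 115 units/mL penicillin G, 115 µg/mL streptomycin and 10% FBS. 8 × 10³ cells/well were seeded 18 h ahead (37 °C, 5% CO2). The medium was then replaced with test compound at several concentrations (10 mM DMSO stock) for 72 h at 37 °C. MTT read-out was at 560 nm; IC50 is 50% proliferation inhibition.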

[3] = test system: HeLa; experiment: Antiproliferative assay; format: cell-based; settings: Homo sapiens, 72 h, read-out: In vitro cytotoxic activity IC50, HeLa
[4] = test system: tubulin; experiment: Inhibition of [3H]halichondrin B binding to tubulin; set-up: species or system bovine; settings: for Inhibition of binding of [3H]halichondrin B, % inhibition ± SD: 10 µM tubulin, 10 µM radiolabeled ligand
Outline: (§2)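 Radioligand binding in 0.1 M MES (pH 6.9) with 0.5 mM MgCl2, 10 µM tubulin (1.0 mg/mL), 10 µM radiolabeled ligand and inhibitors at different concentrations. Ligands were mixed before tubulin was added, then incubated 15 min at around 20 °C. Duplicate aliquots were run through Sephadex G-50 superfine syringe columns equilibrated in 0.1 M MES-0.5 mM MgCl2 (pH 6.9). At least two experiments per condition.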

[5] = test system: tubulin; experiment: Inhibition of [3H]vinblastine binding to tubulin; set-up: species or system bovine; settings: for Inhibition of binding of [3H]vinblastine, % inhibition ± SD: 10 µM tubulin, 10 µM radiolabeled ligand
Outline: as §2

[6] = test system: SEM cells; experiment: Antiproliferative assay; format: cell-based; settings: Homo sapiens, B-cell, 72 h, read-out: In vitro cytotoxic activity IC50, SEM
Outline: as §1

[7] = test system: HT29; experiment: Antiproliferative assay; format: cell-based; settings: Homo sapiens, HT-29, 72 h, read-out: In vitro cytotoxic activity IC50, HT29
[8] = test system: tubulin; experiment: Inhibition of [3H]dolastatin 10 binding to tubulin; set-up: species or system bovine; settings: for Inhibition of binding of [3H]dolastatin 10, % inhibition ± SD: 10 µM tubulin, 10 µM radiolabeled ligand
Outline: as §2

[9] = test system: Jurkat; experiment: Antiproliferative assay; format: cell-based; settings: Homo sapiens, 72 h, read-out: In vitro cytotoxic activity IC50, Jurkat
Outline: as §1

With `CN[C@H](C(=O)N[C@H](C(=O)N(C)[C@H](/C=C(\C)C(=O)O)C(C)C)C(C)(C)C)C(C)(C)c1ccccc1` [Compound 2, taltobulin] the “Inhibition of tubulin assembly (in words)” value [1] was “active”, the IC50 [1] was 1200 ± 10 nM and the “Cytotoxic activity (in words)” value [2] was “nanomolar IC50 values”. For the same compound, the IC50 [3] was 0.0002 ± 0.0001 µM, the “Inhibition of the binding of [3H]halichondrin B (in words)” value [4] was “active” and the “Inhibition of binding of [3H]halichondrin B, % inhibition ± SD” value ([4]; inhibitor 5 µM) was 38 ± 6%. For the same compound, the “Inhibition of binding of [3H]halichondrin B, % inhibition ± SD” value ([4]; inhibitor 20 µM) was 63 ± 1%, the “Inhibition of the binding of [3H]vinblastine (in words)” value [5] was “active” and the “Inhibition of binding of [3H]vinblastine, % inhibition ± SD” value ([5]; inhibitor 5 µM) was 29 ± 9%. For the same compound, the “Inhibition of binding of [3H]vinblastine, % inhibition ± SD” value ([5]; inhibitor 20 µM) was 60 ± 2%, the IC50 [6] was 0.0001 ± 5e-05 µM and the IC50 [7] was 0.3 ± 0.1 nM. The “Inhibition of the binding of [3H]dolastatin 10 (in words)” value [8] was “active”, the “Inhibition of binding of [3H]dolastatin 10, % inhibition ± SD” value ([8]; inhibitor 5 µM) was 0 ± 0% and the “Inhibition of binding of [3H]dolastatin 10, % inhibition ± SD” value ([8]; inhibitor 20 µM) was 30 ± 1%. For the same compound, the IC50 [9] was 0.2 ± 0.5 nM.

With `CN[C@H](C(=O)N[C@H](C(=O)N(C)[C@H](/C=C(\C)C(=O)O)C(C)C)C(C)(C)C)C(C)(C)c1cn(C)c2ccccc12` [Compound 1, hemiasterlin] the “Inhibition of tubulin assembly (in words)” value [1] was “active”, the IC50 [1] was 1300 ± 50 nM and the “Inhibition of the binding of [3H]halichondrin B (in words)” value [4] was “active”. The “Inhibition of binding of [3H]halichondrin B, % inhibition ± SD” value ([4]; inhibitor 5 µM) was 38 ± 4%, the “Inhibition of binding of [3H]halichondrin B, % inhibition ± SD” value ([4]; inhibitor 20 µM) was 92 ± 2% and the “Inhibition of the binding of [3H]vinblastine (in words)” value [5] was “active”. For the same compound, the “Inhibition of binding of [3H]vinblastine, % inhibition ± SD” value ([5]; inhibitor 5 µM) was 14 ± 4%, the “Inhibition of binding of [3H]vinblastine, % inhibition ± SD” value ([5]; inhibitor 20 µM) was 66 ± 4% and the “Inhibition of the binding of [3H]dolastatin 10 (in words)” value [8] was “active”. For the same compound, the “Inhibition of binding of [3H]dolastatin 10, % inhibition ± SD” value ([8]; inhibitor 5 µM) was 19 ± 7% and the “Inhibition of binding of [3H]dolastatin 10, % inhibition ± SD” value ([8]; inhibitor 20 µM) was 89 ± 1%.

In the case of `CN[C@H](C(=O)N[C@H](C(=O)N(C)c1cccc(C(=O)O)c1)C(C)C)C(C)(C)c1ccccc1.O=C(O)C(F)(F)F` [Compound 3, 3-((S)-N,3 Dimethyl-2-((S)-3-methyl-2-(methylamino)-3-phenylbutanamido)butanamido) benzoic acid trifluoroacetate], the IC50 [1] is reported as over 20000 nM, the IC50 [3] is reported as 4.7 ± 0.5 µM and the “Inhibition of binding of [3H]halichondrin B, % inhibition ± SD” value ([4]; inhibitor 20 µM) is reported as 0 ± 0%. For the same compound, the “Inhibition of binding of [3H]vinblastine, % inhibition ± SD” value ([5]; inhibitor 20 µM) was 2 ± 1%, the IC50 [6] was over 10 µM and the IC50 [7] was 1900 ± 500 nM. The “Inhibition of binding of [3H]dolastatin 10, % inhibition ± SD” value ([8]; inhibitor 20 µM) was 7 ± 3% and the IC50 [9] was 150 ± 20 nM.

For `CN[C@H](C(=O)N[C@H](C(=O)N(C)c1cc(C(=O)O)ccc1OC)C(C)C)C(C)(C)c1ccccc1.O=C(O)C(F)(F)F` [Compound 5, 3-((S)-N,3-Dimethyl-2-((S)-3-methyl-2-(methylamino)-3-phenylbutanamido)butanamido)-4-methoxybenzoic acid trifluoroacetate], the IC50 [1] was over 20000 nM, the IC50 [3] was over 10 µM and the “Inhibition of binding of [3H]halichondrin B, % inhibition ± SD” value ([4]; inhibitor 20 µM) was 0 ± 0%. For the same compound, the “Inhibition of binding of [3H]vinblastine, % inhibition ± SD” value ([5]; inhibitor 20 µM) was 0 ± 0%, the IC50 [6] was over 10 µM and the IC50 [7] was over 10000 nM. For the same compound, the “Inhibition of binding of [3H]dolastatin 10, % inhibition ± SD” value ([8]; inhibitor 20 µM) was 8 ± 2% and the IC50 [9] was over 10000 nM.

In the case of `CN[C@H](C(=O)N[C@H](C(=O)N(C)[C@H](c1nc(C(=O)O)co1)C(C)C)C(C)C)C(C)(C)c1ccccc1` [Compound 8, 2-((S)-1-((S)-N,3-Dimethyl-2-((S)-3-methyl-2-(methylamino)-3-phenylbutanamido)butanamido)-2-methylpropyl)oxazole-4-carboxylic acid trifluoroacetate], the IC50 [3] is reported as over 10 µM, the IC50 [6] is reported as over 10 µM and the IC50 [7] is reported as over 10000 nM. For the same compound, the IC50 [9] was over 10000 nM.

With `CN[C@H](C(=O)N[C@H](C(=O)N(C)c1cc(C(=O)O)ccc1C)C(C)C)C(C)(C)c1ccccc1.O=C(O)C(F)(F)F` [Compound 4, 3-((S)-N,3-Dimethyl-2-((S)-3-methyl-2-(methylamino)-3-phenylbutanamido)butanamido)-4-methylbenzoic acid trifluoroacetate] the IC50 [1] was over 20000 nM, the IC50 [3] was 5.3 ± 0.6 µM and the “Inhibition of binding of [3H]halichondrin B, % inhibition ± SD” value ([4]; inhibitor 20 µM) was 3 ± 1%. For the same compound, the “Inhibition of binding of [3H]vinblastine, % inhibition ± SD” value ([5]; inhibitor 20 µM) was 9 ± 1%, the IC50 [6] was over 10 µM and the IC50 [7] was 2700 ± 200 nM. For the same compound, the “Inhibition of binding of [3H]dolastatin 10, % inhibition ± SD” value ([8]; inhibitor 20 µM) was 0 ± 0% and the IC50 [9] was 290 ± 50 nM.
